Experimental data published in ChEMBL document CHEMBL1141273, “Epicoccins A-D, epipolythiodioxopiperazines from a Cordyceps-colonizing isolate of Epicoccum nigrum” (2007).
Active and inactive are the calls of the source. The calls are words filed in the database; no cut-off is given here.

What was measured:
Streptococcus mutans = experiment: Antimicrobial activity against Streptococcus mutans ATCC 25175 at 100 ug/disk after 24 hrs; assay type: functional, organism-based
Outline: (§1)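 Bacteria grown on Mueller-Hinton agar. Paper disks (6 mm) bearing 100 µg compound placed on the agar. Plates incubated at 37 °C for 24 h and examined for a zone of inhibition.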

Bacillus subtilis = experiment: Antimicrobial activity against Bacillus subtilis ATCC 6633 at 100 ug/disk after 24 hrs; conditions: for zone of inhibition at 100 µg/disc: ATCC 6633, 24 h, read-out: IZ
Aspergillus fumigatus = experiment: Antifungal activity against Aspergillus fumigatus ATCC 10894 at 100 ug/disk after 24 hrs; assay type: functional, organism-based
Staphylococcus aureus = experiment: Antimicrobial activity against Staphylococcus aureus ATCC 6538 at 100 ug/disk after 24 hrs; assay type: functional, organism-based; outline: as §1
Enterococcus faecalis = experiment: Antimicrobial activity against Enterococcus faecalis ATCC 19433 at 100 ug/disk after 24 hrs; assay type: functional, organism-based; outline: as §1
Micrococcus luteus = experiment: Antimicrobial activity against Sarcina lutea CMCC B28001 at 100 ug/disk after 24 hrs; assay type: functional, organism-based; outline: as §1
Candida albicans = experiment: Antifungal activity against Candida albicans ATCC 10231 at 100 ug/disk after 24 hrs; assay type: functional, organism-based
Geotrichum candidum = experiment: Antifungal activity against Geotrichum candidum AS2.498 at 100 ug/disk after 24 hrs; assay type: functional, organism-based

**Q.** For `O=C1C[C@@H]2SS[C@@]34C[C@@H]1[C@@H]([C@H]2O)N3C(=O)[C@@]12C[C@H]3C(=O)[C@H](S1)[C@H](O)[C@H](O)[C@H]3N2C4=O`, which Activity (Streptococcus mutans) is on record?
**A.** inactive

**Q.** And the Activity (Bacillus subtilis)?
**A.** inactive

**Q.** And the Activity (Aspergillus fumigatus)?
**A.** inactive

**Q.** And the Activity (Staphylococcus aureus)?
**A.** inactive

**Q.** What about the Activity (Enterococcus faecalis) of the same molecule?
**A.** inactive

**Q.** And the Activity (Micrococcus luteus)?
**A.** inactive

**Q.** And the Activity (Candida albicans)?
**A.** inactive

**Q.** What about the Activity (Geotrichum candidum) of the same molecule?
**A.** inactive

**Q.** How did the Activity (Streptococcus mutans) turn out when `O=C1C[C@@H]2SS[C@@]34C[C@@H]1[C@@H]([C@H]2O)N3C(=O)[C@@]12C[C@H]3C(=O)C[C@H](SS1)[C@H](O)[C@H]3N2C4=O` was run?
**A.** inactive

**Q.** What about the Activity (Bacillus subtilis) of the same molecule?
**A.** inactive

**Q.** What about the Activity (Aspergillus fumigatus) of the same molecule?
**A.** inactive

**Q.** What about the Activity (Staphylococcus aureus) of the same molecule?
**A.** inactive

**Q.** And the Activity (Enterococcus faecalis)?
**A.** inactive

**Q.** And the Activity (Micrococcus luteus)?
**A.** inactive

**Q.** What about the Activity (Candida albicans) of the same molecule?
**A.** inactive

**Q.** What about the Activity (Geotrichum candidum) of the same molecule?
**A.** inactive

**Q.** For `O=C1C[C@H]2SS[C@@]34C[C@@H]1[C@@H]([C@H]2O)N3C(=O)[C@@]12C[C@H]3C(=O)C[C@@H](S1)[C@H](O)[C@H]3N2C4=O` [EPICOCCIN A], which Activity (Streptococcus mutans) is on record?
**A.** inactive

**Q.** And the zone of inhibition at 100 µg/disc (Bacillus subtilis)?
**A.** 12 mm

**Q.** What about the Activity (Aspergillus fumigatus) of the same molecule?
**A.** inactive

**Q.** What about the Activity (Staphylococcus aureus) of the same molecule?
**A.** inactive

**Q.** What about the Activity (Enterococcus faecalis) of the same molecule?
**A.** inactive

**Q.** And the Activity (Micrococcus luteus)?
**A.** inactive

**Q.** And the Activity (Candida albicans)?
**A.** inactive

**Q.** And the Activity (Geotrichum candidum)?
**A.** inactive

**Q.** What does the source list for `O=C1C[C@@H]2S[C@@]34C[C@@H]1[C@@H]([C@H]2O)N3C(=O)[C@@]12C[C@H]3C(=O)C[C@H](S1)[C@H](O)[C@H]3N2C4=O`?
**A.** Activity (Streptococcus mutans): inactive; Activity (Bacillus subtilis): inactive; Activity (Aspergillus fumigatus): inactive; Activity (Staphylococcus aureus): inactive; Activity (Enterococcus faecalis): inactive; Activity (Micrococcus luteus): inactive; Activity (Candida albicans): inactive; Activity (Geotrichum candidum): inactive

**Q.** With `O=C(O)c1cn(C2CC2)c2cc(N3CCNCC3)c(F)cc2c1=O` [CIPROFLOXACIN] as the molecule, how does the zone of inhibition at 100 µg/disc (Bacillus subtilis) read?
**A.** 28 mm
